Measurements reported in ChEMBL document CHEMBL2385036, “Peptaibols, tetramic acid derivatives, isocoumarins, and sesquiterpenes from a Bionectria sp. (MSX 47401)” (J Nat Prod, 2013).
pIC50: −log10 of the molar value. ≈ marks a conversion by molar mass, not a printed value. Calls of active or inactive are those of the source. No cut-off for these calls is given here.

Assays:
[1] = system: Cryptococcus neoformans; assay: Antifungal activity against Cryptococcus neoformans after 7 days by broth microdilution method; type: functional; conditions: 168 h
Outline: (§1)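 MIC by broth method: cultures diluted 10- to 100,000-fold in growth medium, with both undiluted cultures and the dilutions used as inocula; each measurement run in duplicate.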

[2] = system: Staphylococcus aureus; assay: Antimicrobial activity against methicillin-resistant Staphylococcus aureus GU 52300 after 7 days by broth microdilution method; type: functional; conditions: GU 52300, 168 h
Outline: (§2)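 MIC read-out; inocula were undiluted cultures plus cultures diluted 10- to 100,000-fold in growth medium. All measurements were run in duplicate.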

[3] = system: Staphylococcus aureus; assay: Antimicrobial activity against methicillin-resistant Staphylococcus aureus DA 1 after 7 days by broth microdilution method; type: functional; conditions: DA 1, 168 h; outline: as §2
[4] = system: Staphylococcus aureus; assay: Antimicrobial activity against methicillin-resistant Staphylococcus aureus GU 34380 after 7 days by broth microdilution method; type: functional; conditions: GU 34380, 168 h; outline: as §2
[5] = system: Aspergillus niger; assay: Antifungal activity against Aspergillus niger after 7 days by broth microdilution method; type: functional; conditions: 168 h; outline: as §1
[6] = system: Staphylococcus aureus; assay: Antimicrobial activity against methicillin-resistant Staphylococcus aureus GU 34864 after 7 days by broth microdilution method; type: functional; conditions: GU 34864, 168 h; outline: as §2
[7] = system: Staphylococcus aureus; assay: Antimicrobial activity against methicillin-resistant Staphylococcus aureus GU 36361 after 7 days by broth microdilution method; type: functional; conditions: GU 36361, 168 h; outline: as §2
[8] = system: Candida albicans; assay: Antifungal activity against Candida albicans after 7 days by broth microdilution method; type: functional; conditions: 168 h; outline: as §1
[9] = system: Staphylococcus aureus; assay: Antimicrobial activity against methicillin-resistant Staphylococcus aureus GU 53016 after 7 days by broth microdilution method; type: functional; conditions: GU 53016, 168 h; outline: as §2
[10] = system: Staphylococcus aureus; assay: Antimicrobial activity against methicillin-resistant Staphylococcus aureus ATCC 43300 after 7 days by broth microdilution method; type: functional; conditions: ATCC 43300, 168 h; outline: as §2
[11] = system: Staphylococcus aureus; assay: Antimicrobial activity against Staphylococcus aureus ATCC 6538 after 7 days by broth microdilution method; type: functional; conditions: ATCC 6538, 168 h; outline: as §2
[12] = system: SF-268; assay: Cytotoxicity against human SF268 cells after 72 hrs by MTS assay; type: functional, cell-based
Outline: (§3)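 Cell lines were MCF-7 human breast carcinoma (Karmanos Cancer Center), NCI-H460 human large cell lung carcinoma (ATCC HTB-177) and SF-268 human astrocytoma (NCI Developmental Therapeutics Program). The cytotoxicity protocol followed an earlier report.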

[13] = system: NCI-H460; assay: Cytotoxicity against human NCI-H460 cells after 72 hrs by MTS assay; type: functional, cell-based; outline: as §3
[14] = system: MCF7; assay: Cytotoxicity against human MCF7 cells after 72 hrs by MTS assay; type: functional, cell-based; outline: as §3

CC1=CC[C@H]([C@](C)(O)CCC(O)C(C)(C)O)CC1 (some centres not stated)
MIC [1]: > 118 µg/mL
MIC [2]: > 118 µg/mL
MIC [3]: > 118 µg/mL
MIC [4]: > 118 µg/mL
MIC [5]: > 118 µg/mL
MIC [6]: > 118 µg/mL
MIC [7]: > 118 µg/mL
MIC [8]: > 118 µg/mL
MIC [9]: > 118 µg/mL
MIC [10]: > 118 µg/mL
MIC [11]: > 118 µg/mL

CC(CCCCCCCCC(=O)CCCCCCCCC[C@@H](O)CO[C@@H]1O[C@H](CO)[C@@H](O)[C@H](O)[C@H]1O)C(=O)C1=C(O)C(Cc2ccc(O)cc2)=NC1=O (some centres not stated)
Activity [12]: inactive
MIC [1]: > 55 µg/mL
Activity [13]: inactive
MIC [2]: 28 µg/mL (≈ 37.4 µM)
MIC [3]: 14 µg/mL (≈ 18.7 µM)
MIC [4]: 14 µg/mL (≈ 18.7 µM)
MIC [5]: > 55 µg/mL
Activity [14]: inactive
MIC [6]: 14 µg/mL (≈ 18.7 µM)
MIC [7]: 28 µg/mL (≈ 37.4 µM)
MIC [8]: > 55 µg/mL
MIC [9]: 28 µg/mL (≈ 37.4 µM)
MIC [10]: 14 µg/mL (≈ 18.7 µM)
MIC [11]: 14 µg/mL (≈ 18.7 µM)

CC[C@H](C)[C@@H](NC(=O)[C@@](C)(CC)NC(=O)[C@@H]1C[C@@H](O)CN1C(=O)[C@@](C)(CC)NC(=O)[C@@](C)(CC)NC(=O)C(C)(C)NC(=O)[C@@H]1C[C@@H](O)CN1C(=O)[C@@](C)(CC)NC(=O)[C@H](CC(C)C)NC(=O)[C@@H]1C[C@@H](O)CN1C(=O)[C@](C)(CC)NC(=O)[C@H](CC(C)C)NC(=O)[C@@H]1C[C@@H](O)CN1C(=O)C(C)(C)NC(C)=O)C(=O)O[C@@H]([C@H](O)[C@H](O)CO)[C@H](O)CO
MIC [1]: > 118 µg/mL
MIC [2]: > 118 µg/mL
MIC [3]: > 118 µg/mL
MIC [4]: > 118 µg/mL
MIC [5]: > 118 µg/mL
MIC [6]: > 118 µg/mL
MIC [7]: > 118 µg/mL
MIC [8]: > 118 µg/mL
MIC [9]: > 118 µg/mL
MIC [10]: > 118 µg/mL
MIC [11]: > 118 µg/mL

CC(=O)c1coc(=O)c2c(O)cc(O)c(C)c12
pIC50 ([12]; SF-268, 72 h): < 5.00
pIC50 ([13]; NCI-H460, 72 h): < 5.00
pIC50 ([14]; MCF7, 72 h): < 5.00

C[C@@H]1[C@H](O)[C@@H](C)/C=C/C=C/C=C/C=C/C=C/C=C/C=C/[C@H](O[C@@H]2O[C@H](C)[C@@H](O)[C@H](N)[C@@H]2O)C[C@@H]2O[C@](O)(C[C@@H](O)C[C@@H](O)[C@H](O)CC[C@@H](O)C[C@@H](O)CC(=O)O[C@H]1C)C[C@H](O)[C@H]2C(=O)O [AMPHOTERICIN B]
MIC [1]: 25 µg/mL (≈ 27.1 µM)
MIC [5]: 100 µg/mL (≈ 108 µM)
MIC [8]: 25 µg/mL (≈ 27.1 µM)

CC[C@H](C)[C@@H](NC(=O)[C@@](C)(CC)NC(=O)[C@@H]1C[C@@H](O)CN1C(=O)C(C)(C)NC(=O)[C@@](C)(CC)NC(=O)C(C)(C)NC(=O)[C@@H]1C[C@@H](O)CN1C(=O)[C@@](C)(CC)NC(=O)[C@H](CC(C)C)NC(=O)[C@@H]1C[C@@H](O)CN1C(=O)[C@](C)(CC)NC(=O)[C@H](CC(C)C)NC(=O)[C@@H]1C[C@@H](O)CN1C(=O)C(C)(C)NC(C)=O)C(=O)O[C@@H]([C@H](O)[C@H](O)CO)[C@H](O)CO [CLONOSTACHIN]
MIC [1]: > 118 µg/mL
MIC [2]: > 118 µg/mL
MIC [3]: > 118 µg/mL
MIC [4]: > 118 µg/mL
MIC [5]: > 118 µg/mL
MIC [6]: > 118 µg/mL
MIC [7]: > 118 µg/mL
MIC [8]: > 118 µg/mL
MIC [9]: > 118 µg/mL
MIC [10]: > 118 µg/mL
MIC [11]: > 118 µg/mL

CN[C@H](CC(C)C)C(=O)N[C@H]1C(=O)N[C@@H](CC(N)=O)C(=O)N[C@H]2C(=O)N[C@H]3C(=O)N[C@H](C(=O)N[C@H](C(=O)O)c4cc(O)cc(O)c4-c4cc3ccc4O)[C@H](O)c3ccc(c(Cl)c3)Oc3cc2cc(c3O[C@@H]2O[C@H](CO)[C@@H](O)[C@H](O)[C@H]2O[C@H]2C[C@](C)(N)[C@H](O)[C@H](C)O2)Oc2ccc(cc2Cl)[C@H]1O [VANCOMYCIN]
MIC [3]: 0.25 µg/mL (≈ 0.173 µM)
MIC [6]: 0.38 µg/mL (≈ 0.262 µM)
MIC [7]: 0.75 µg/mL (≈ 0.518 µM)
MIC [9]: 0.38 µg/mL (≈ 0.262 µM)
MIC [10]: 0.25 µg/mL (≈ 0.173 µM)
MIC [11]: 0.25 µg/mL (≈ 0.173 µM)

CC(CCCCCCCCC(=O)CCCCCCCCC[C@@H](O)CO)C(=O)C1=C(O)[C@H](Cc2ccc(O)cc2)NC1=O (some centres not stated) [VIRGINEONE AGLYCONE]
Activity [12]: inactive
MIC [1]: > 88 µg/mL
Activity [13]: inactive
MIC [2]: 5.5 µg/mL (≈ 9.36 µM)
MIC [3]: 2.8 µg/mL (≈ 4.76 µM)
MIC [4]: 2.8 µg/mL (≈ 4.76 µM)
MIC [5]: > 88 µg/mL
Activity [14]: inactive
MIC [6]: 2.8 µg/mL (≈ 4.76 µM)
MIC [7]: 5.5 µg/mL (≈ 9.36 µM)
MIC [8]: > 88 µg/mL
MIC [9]: 2.8 µg/mL (≈ 4.76 µM)
MIC [10]: 2.8 µg/mL (≈ 4.76 µM)
MIC [11]: 2.8 µg/mL (≈ 4.76 µM)

CC(CCCCCCCCC(=O)CCCCCCCCCC(O)CO[C@@H]1O[C@H](CO)[C@@H](O)[C@H](O)[C@@H]1O)C(=O)C1=C(O)C(Cc2ccc(O)cc2)NC1=O (some centres not stated) [VIRGINEONE]
Activity [12]: inactive
MIC [1]: 14.4 µg/mL (≈ 19.2 µM)
Activity [13]: inactive
MIC [2]: 7.2 µg/mL (≈ 9.6 µM)
MIC [3]: 7.2 µg/mL (≈ 9.6 µM)
MIC [4]: 7.2 µg/mL (≈ 9.6 µM)
MIC [5]: 14.4 µg/mL (≈ 19.2 µM)
Activity [14]: inactive
MIC [6]: 7.2 µg/mL (≈ 9.6 µM)
MIC [7]: 7.2 µg/mL (≈ 9.6 µM)
MIC [8]: 14.4 µg/mL (≈ 19.2 µM)
MIC [9]: 7.2 µg/mL (≈ 9.6 µM)
MIC [10]: 7.2 µg/mL (≈ 9.6 µM)
MIC [11]: 7.2 µg/mL (≈ 9.6 µM)
